Screening results: PubChem, several laboratories
UBC13 inh – UBC13 polyubiquitin chain formation inhibitors, primary screen, biochemical, TR-FRET, uHTS | Ubiquitin-conjugating enzyme E2 N (Homo sapiens), P61088 | inhibition, % at 20 µM | 330,000 compounds, 0.47% hits | AID 485273, 2010; in the data active means inhibition above about 45%, passing the limit was not always enough
UCH37 DUB inh – inhibitors of human UCH37 deubiquitinase, primary screen, biochemical, Ub-AMC cleavage, fluorescence; inhibition, % (no concentration beside the values); Ubiquitin carboxyl-terminal hydrolase isozyme L5 (Homo sapiens), Q9Y5K5; 330,000 compounds, 0.33% hits; purified proteasome/UCH37;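 active means mean inhibition over replicate wells above about 20%, limit read from the data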
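Reagent: Ub-AMC substrate; assay system: Proteasome-associated human UCH37 deubiquitinase; controls: no-proteasome and no-compound wells; read-out: % inhibition of Ub-AMC cleavage fluorescence; timing: 30 min preincubation with enzyme, 25 min cleavage at room temperature; signal: AMC fluorescence from Ub-AMC cleavage, excitation 355 nm, emission 460 nm; buffer or medium: Tris-HCl pH 7.4 plus ovalbumin, ATP-MgCl2, DTT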
Apaf-1 inh – inhibitors of human Apaf-1 apoptosome, primary screen, biochemical, DEVD-Rh110 fluorescence, uHTS | Apoptotic protease-activating factor 1 (Homo sapiens), O14727 | reconstituted apoptosome caspase-3 activity | inhibition, % at 20 µM | 330,000 compounds, 0.71% hits | AID 489030, 2010; active means inhibition of at least 40% at 20 µM
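detection = Rh110 fluorescence intensity | test system = biochemical Apaf-1 apoptosome reconstitution | also added = cytochrome c and DEVD-Rh110 substrate | schedule = 30 min plus 50 min, RT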
PREPL inh – PREPL enzyme inhibitors, primary screen, biochemical, fluorescence polarization; Prolyl endopeptidase-like (Homo sapiens), Q4J6C6; 320,000 compounds, 0.68% hits; inhibition, % at 5.96 µM; AID 2751, 2010; recombinant PREPL, fluorescence polarization activity-based probe; in the data active means inhibition above about 43%
Target sequence (Q4J6C6 whole entry, looked up): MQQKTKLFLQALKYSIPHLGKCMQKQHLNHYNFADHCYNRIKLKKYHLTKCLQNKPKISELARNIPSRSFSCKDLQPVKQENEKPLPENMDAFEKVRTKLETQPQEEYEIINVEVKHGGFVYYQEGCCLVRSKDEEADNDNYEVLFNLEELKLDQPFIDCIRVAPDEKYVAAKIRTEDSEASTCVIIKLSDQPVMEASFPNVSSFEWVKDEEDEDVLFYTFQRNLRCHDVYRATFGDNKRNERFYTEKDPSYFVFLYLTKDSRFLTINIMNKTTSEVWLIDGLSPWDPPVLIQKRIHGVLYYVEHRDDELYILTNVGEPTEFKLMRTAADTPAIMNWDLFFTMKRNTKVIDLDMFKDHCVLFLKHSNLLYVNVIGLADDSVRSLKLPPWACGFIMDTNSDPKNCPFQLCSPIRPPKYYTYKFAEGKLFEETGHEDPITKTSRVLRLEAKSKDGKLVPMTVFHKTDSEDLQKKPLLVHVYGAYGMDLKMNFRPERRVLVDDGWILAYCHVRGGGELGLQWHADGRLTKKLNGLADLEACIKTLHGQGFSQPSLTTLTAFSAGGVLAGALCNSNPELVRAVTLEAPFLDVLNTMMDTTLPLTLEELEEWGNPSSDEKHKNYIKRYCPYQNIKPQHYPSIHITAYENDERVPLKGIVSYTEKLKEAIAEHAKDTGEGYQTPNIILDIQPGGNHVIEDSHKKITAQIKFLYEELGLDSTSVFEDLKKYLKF
Numbers stand for hits; i = inactive; ? = inconclusive; nt = not tested or not shown. Rows were chosen to be rich in hits. Some 1.5% of all compounds tested hit in one or more screens of this group.

SMILES	UBC13 inh	UCH37 DUB inh	Apaf-1 inh	PREPL inh
Cc1nn(Cc2ccc(C(=O)NN=Cc3ccncc3)o2)c(C)c1Cl	nt	i	nt	nt
CCCCc1nc(N2CCN(C(=O)c3ccco3)CC2)c(C#N)c2c1CCCC2	i	i	41.8	i
CC(C)(C)OC(=O)N[C@@H](C(=O)OC(C)(C)C)c1ccccc1	i	i	i	i
O=C1C(Cl)=C(NCCCO)C(=O)c2ccccc21	i	i	44.7	i
COc1ccc(-c2cc(C(=O)N3CCc4ccccc4C3)no2)cc1	i	i	i	i
Cc1ccc(-n2c(N)c(C(=O)Nc3c(C)n(C)n(-c4ccccc4)c3=O)c3nc4ccccc4nc32)cc1C	i	nt	42	43
CCC1(c2ccc(F)cc2)NC(=O)NC1=O (stereo not drawn)	i	i	i	i
Cc1ccnc2c1ccc1c(C)ccnc12	i	i	44.5	i
COc1ccc(CCNC(=O)CSc2nnc(-c3ccco3)c(-c3ccco3)n2)cc1OC	i	nt	43	i
O=C(CCS(=O)(=O)Cc1ccc(Cl)cc1)NCCCN1CCN(c2ccccc2F)CC1	i	i	i	i
O=C1c2ccccc2-c2c1nc1c([n+]2[O-])CCCC1	i	i	42	i
Fc1cccc(Cl)c1CNc1ccc(N2CCCC2)cc1	i	i	48	i
CC1CCN(C(=O)c2[nH]cnc2C(=O)NCc2ccc(CNC(=O)OC(C)(C)C)cc2)CC1	i	28	i	i
CC(C)N1CCc2c(sc(NC(=S)NC(=O)c3ccccc3)c2C#N)C1	i	i	i	62
N#C/C(=C/c1ccc(-c2cc(C(=O)O)cc(C(=O)O)c2)o1)c1nc2ccccc2s1	i	27.6	i	i
CC(/C=C1\SC(=S)N(CCC(=O)Nc2cccc(C(=O)O)c2)C1=O)=C\c1ccccc1	i	22	i	i
CCOC(=O)c1ccc(Nc2nc(N)c3cc(OC)c(OC)cc3n2)cc1	i	i	54	i
O=C(N/N=C/c1sc(=O)[nH]c1-[n+]1ccccc1)c1ccccc1[O-]	i	nt	i	i
Oc1ccc(Cl)cc1CNc1cccc2cccnc12	i	i	91.3	i
O=[N+]([O-])c1ccc2c(c1)C(N1CCOCC1)/C(=C/COc1ccc3ccccc3c1Br)O2 (stereo not drawn)	i	i	i	i
Cc1ccc(C(=O)N2CCCC(C(F)(F)F)C2)cc1S(=O)(=O)N1CCCCC1 (stereo not drawn)	i	i	i	i
NS(=O)(=O)c1ccc(NCc2c(F)cccc2Cl)cc1	nt	i	nt	nt
COCCNC(=O)c1onc(CSc2ccc(C)c(C)c2)c1C(=O)O	i	i	i	i
CC(C)(C)OC(=O)N1CCC(NC(=O)c2nc[nH]c2C(=O)N2CCc3ccccc3C2)CC1	i	29	i	i
COc1cc(C=NN=C(N)c2nonc2N)cc(OC)c1OC	nt	i	nt	nt
SMILES	UBC13 inh	UCH37 DUB inh	Apaf-1 inh	PREPL inh
O=C(Cc1ccccc1)NN=Cc1ccccc1OCc1ccc(Cl)cc1	nt	i	nt	nt
O=[N+]([O-])c1cccc(N=NN(CCO)c2cccc([N+](=O)[O-])c2)c1	i	i	i	52
COc1cc(C(CCN2CCOCC2)c2c(OC)cc(OC)c3c(-c4ccccc4)cc(=O)oc23)cc(OC)c1OC (stereo not drawn)	nt	i	i	nt
O=C(/C=C/c1cc[n+](CC(=O)c2ccc3cccc4c3c2CC4)cc1)c1ccc2cccc3c2c1CC3	51.2	i	58.5	i
COc1ccc(C=NNC(=O)CNC(=O)C2COc3ccccc3O2)cc1OC (stereo not drawn)	nt	i	nt	nt
CCN1CCc2c(sc(NC(=O)c3ccc4ccccc4c3)c2C(N)=O)C1	i	nt	40.3	i
C#CCOCCOCCOCCNc1nc(N2CCN(C(=O)[C@H](Cc3cc4ccccc4[nH]3)n3cc([C@@H](N)C(C)CC)nn3)CC2)nc(N2CCN(C(=O)[C@H](CCCCN)n3cc([C@@H](N)CO)nn3)CC2)n1 (stereo partly drawn)	110	i	i	i
CCOC(=O)N1CCC(n2c(SCC(=O)NCCC3=CCCCC3)nc3ccccc3c2=O)CC1	i	24.4	i	i
CC(C)C1Cc2c(sc(NC(=S)NC(=O)c3ccccc3)c2C#N)CO1 (stereo not drawn)	i	i	i	i
O=C(O)CCN1C(=O)/C(=C\c2cccc(Oc3ccccc3)c2)SC1=S	i	21	i	i
O=C(NN=Cc1ccc(Cl)cc1Cl)c1ccc(-n2cnnn2)cc1	nt	i	nt	nt
C=CC[C@@H]1C=C[C@H](ON=C[C@@H](NS(=O)(=O)c2ccc(C)cc2)[C@H](C)/C=C/CC(=O)OC)[C@@H](CO)O1	nt	i	nt	nt
Nc1ccc(C(=O)n2c3ccccc3c3ccccc32)cc1	?	28.0	i	i
NC(N)=NN=Cc1ccc(OCc2ccccc2)cc1	nt	i	nt	nt
OC(CNCC1CCCO1)Cn1c2ccccc2c2ccccc21 (stereo not drawn)	i	i	i	i
CCN(CC)c1ccc(C=NNC(=O)OC(C)(C)C)cc1	nt	i	nt	nt
CC(C)(C)S(=O)(=O)N1C[C@H]2CC/C=C\C/C(c3ccccc3)=C\2[C@@H]1CCO	nt	25	nt	nt
COc1cc(C=NNC(=O)CCN2CCN(C(c3ccccc3)c3ccccc3)CC2)ccc1O	nt	i	nt	nt
CC(C)N1CCC2(CC1)C(C#N)=C(N)NC(S)=C2C#N	i	nt	i	49
O=C(OCc1cc(Cl)ccc1OC(F)F)c1ccc([N+](=O)[O-])o1	i	nt	66	i
Cc1ccc(C2CC(c3ccco3)n3nc(N)nc3N2)cc1 (stereo not drawn)	i	i	i	i
CC(/C=C1\SC(=S)N(CCCC(=O)Nc2ccc(C(=O)O)cc2)C1=O)=C\c1ccccc1	i	i	i	i
